Measurements as given in publication PMC7276679 (Acta Pharmaceutica Sinica. B, 2019).

Format: in vivo, Sprague-Dawley rats
Conditions: 5 mg/kg p.o.
Procedure, shortened: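 8-week-old male WT and CRISPR/Cas9 Slco1b2 KO SD rats, fasted 12 h, given the OATP1B2 probe substrate as a CMC-Na suspension intragastrically. Plasma underwent ethyl acetate liquid–liquid extraction with mebendazole internal standard, then positive-ESI LC–MS/MS. Parameters were derived by non-compartmental analysis.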

- decrease of CL/F in KO rats compared with WT rats (KO vs WT rats): 38.5%
- decrease of Vd/F in KO rats compared with WT rats (KO vs WT rats): 39.8%
- increase of AUC0–24 h in KO rats compared with WT rats (KO vs WT rats): 68.8%
- increase of AUC0–inf in KO rats compared with WT rats (KO vs WT rats): 68.8%
- AUC(0-inf) (male, Sprague-Dawley, rat, plasma, po, 5 mg/kg, AUC0–inf, Slco1b2 KO male rats, mean ± SD, n = 6): 3440 ± 1050 ng·h/mL
- AUC(0-t) (male, Sprague-Dawley, rat, plasma, po, 5 mg/kg, AUC0–t, Slco1b2 KO male rats, mean ± SD, n = 6): 3410 ± 1040 ng·h/mL
- CL/F (male, Sprague-Dawley, rat, plasma, po, 5 mg/kg, CL/F, Slco1b2 KO male rats, mean ± SD, n = 6): 26 mL/min/kg
- Cmax (male, Sprague-Dawley, rat, plasma, po, 5 mg/kg, Cmax, Slco1b2 KO male rats, mean ± SD, n = 6): 1000 ± 336 ng/mL
- MRT last (male, Sprague-Dawley, rat, plasma, po, 5 mg/kg, MRT0–t, Slco1b2 KO male rats, mean ± SD, n = 6): 3.65 ± 0.89 h
- Tmax (male, Sprague-Dawley, rat, plasma, po, 5 mg/kg, Tmax, Slco1b2 KO male rats, mean ± SD, n = 6): 2.08 ± 0.97 h
- Vd/F (male, Sprague-Dawley, rat, plasma, po, 5 mg/kg, Vd/F, Slco1b2 KO male rats, mean ± SD, n = 6): 6.58 ± 1.9 L/kg
- half-life (male, Sprague-Dawley, rat, plasma, po, 5 mg/kg, t1/2, Slco1b2 KO male rats, mean ± SD, n = 6): 2.92 ± 0.43 h
SMILES: O=C(O)C[C@H](O)C[C@H](O)/C=C/c1c(C2CC2)nc2ccccc2c1-c1ccc(F)cc1 [pitavastatin, Pitavastatin]
